Key:
Mus musculus [1] = experiment: Inhibition of Mouse active Arthus (MAA) reaction activity was determined for peroral screening dose of 150 mg/kg in mouse; 21-30%; type: functional; conditions: route oral
Cavia porcellus [2] = experiment: Tested in delayed hypersensitivity skin reaction (DHSR) after subcutaneous administration, activity reported as percent inhibition of erythema/induration of lesion; 7/1; type: functional
Summary of the method: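 Male Hartley guinea pigs were sensitized with Mycobacterium tuberculosis in Freund's incomplete adjuvant, injected into each hind footpad and subcutaneously at the neck. After 3 weeks, 1.2 μg PPD was given intradermally. Compound in sesame oil was given sc, 3 animals per group, 30 min before and 5 h after PPD; screening dose 50 mg/kg.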

Cavia porcellus [3] = experiment: The compound was evaluated for the delayed hypersensitivity skin reaction (DHSR) activity after subcutaneous administration; 11/27
Mus musculus [4] = experiment: Inhibition of Mouse active Arthus (MAA) reaction activity was determined for peroral dose of 300 mg/kg in mouse; 31-40%; type: functional; conditions: route oral
Mus musculus [5] = species: Mus musculus; experiment: The compound was evaluated for the mouse active Arthus (MAA) reaction activity expressed as inhibitory dose.; type: functional; conditions: read-out: ID50 (the source's name)
Summary of the method: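 CD-1 mice were sensitized ip with a 1:1 Freund's complete adjuvant emulsion containing BSA in saline, 5 weeks before challenge. Compound was suspended in 1% Na CMC in pyrogen-free saline and given as one ip or oral dose 1 h before skin challenge with BSA. Screening doses were 150 mg/kg ip and 300 mg/kg po, with some at 75 or 50 mg/kg ip. Lesions were excised 3.5 h after challenge and weighed against controls.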

Mus musculus [6] = experiment: Inhibition of Mouse Active Arthus reaction following 150 mg/Kg i.p.; 41-60% inhibition.; type: functional; conditions: Mus musculus, ip
Cavia porcellus [7] = experiment: The compound was evaluated for the delayed hypersensitivity skin reaction (DHSR) activity after subcutaneous administration; 8/1
Mus musculus [8] = experiment: Mouse active Arthus (MAA) reaction activity was determined for an ip dose of 150 mg/kg in mouse; 31-40%; type: functional; conditions: route intraperitoneal

`CCCN1N=C2/C(=C/c3ccc(C(C)(C)C)cc3)CS(=O)(=O)CC2C1c1ccc(C(C)(C)C)cc1` (stereo not drawn) showed an inhibition in vivo at 150 mg/kg (Mus musculus [1]) of 21% and an Activity (Cavia porcellus [2]) of 7.

`CN1CCN(CCCN2N=C3/C(=C/c4ccc([S+](C)[O-])cc4)CSCC3C2c2ccc([S+](C)[O-])cc2)CC1.O=C(O)/C=C\C(=O)O` (stereo not drawn) was tested, and the Activity (Cavia porcellus [3]) was 11, the inhibition in vivo at 300 mg/kg (Mus musculus [4]) was 31% and the ED50 (Mus musculus [5]) was 190 mg/kg. It also gave an inhibition in vivo at 150 mg/kg (Mus musculus [6]) of 41%.

In the case of `C#CCN1N=C2/C(=C/c3cccc(C(F)(F)F)c3)CS(=O)(=O)CC2C1c1cccc(C(F)(F)F)c1` (stereo not drawn), the Activity (Cavia porcellus [7]) is reported as 8 and the inhibition in vivo at 150 mg/kg (Mus musculus [8]) is reported as 31%.

From ChEMBL document CHEMBL1122142, “Synthesis and antiinflammatory activity of hexahydrothiopyrano[4,3-c]pyrazoles and related analogues” (J Med Chem, 1982)
